A selection: hits, their analogues and other compounds. The true share with any hit is near 3.1%.
MEKK2wt PB1 HTS = raises or lowers MEK5 binding to wildtype human MEKK2 PB1 domain; AID 1531; binding response (% of control), % at 10 µM; Q9Y2U5; hit rate 1.1% among 290,000; bead flow cytometry, Alexa488-MEK5 binding to MEKK2 WT; actives lie on both sides; in the data active means binding response below about 67% or above about 130%
UBC13 polyUb = human UBC13 polyubiquitination inhibition | P61088 | UBC13 polyubiquitin chain formation, TR-FRET | inhibition, % at 20 µM | hit rate 0.47% among 330,000; in the data active means inhibition above about 45%, passing the limit was not always enough
Target sequence (P61088 whole entry, looked up): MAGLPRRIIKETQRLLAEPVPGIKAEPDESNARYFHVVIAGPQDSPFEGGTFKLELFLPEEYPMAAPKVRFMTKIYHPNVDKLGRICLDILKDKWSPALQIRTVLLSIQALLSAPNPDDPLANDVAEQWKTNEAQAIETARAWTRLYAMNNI
MEKK3 PB1 HTS = raises or lowers MEK5 binding to the human MEKK3 PB1 domain; hit rate 1.4% among 290,000; binding response (% of control), % at 10 µM; bead-based flow cytometry, Alexa488-MEK5 binding to MEKK3; actives lie on both sides; 0 = blocked by unlabeled MEK5, 100 = vehicle; Q99759;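 active means binding response more than 3 SD above or below the average of its plate-row segment, actives on both sides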;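 further: Alexa488 bead fluorescence after subtracting the streptavidin-only scavenger bead signal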
PREPL inhibitor = inhibits the human prolyl oligopeptidase-like enzyme; recombinant PREPL, fluorescence polarization activity-based probe; inhibition, % at 5.96 µM; hit rate 0.68% among 320,000; AID 2751;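 further: 0% = enzyme with DMSO and 100% = wells lacking enzyme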
Apaf-1 inh = inhibitors of human Apaf-1 apoptosome. O14727. reconstituted apoptosome caspase-3 activity, DEVD-Rh110 fluorescence. inhibition, % at 20 µM. hit rate 0.71% among 330,000. AID 489030; active means inhibition of at least 40% at 20 µM;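 further: plate controls were DMSO wells for no effect and DEVD-CHO caspase inhibitor wells for full effect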
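System: Apoptosome proteins | Medium: Hepes pH 7.5 with detergent and BSA | Also added: Cytochrome c trigger plus (Z-DEVD)2-Rh110 caspase-3 substrate | Incubation: 30 min compound preincubation, 50 min activation, room temperature | Detection: Rhodamine 110 fluorescence at Ex 480/Em 540 nm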
MEKK2 mut-MEK5 = signal of MEK5 binding to mutant human MEKK2 PB1 domain. bead flow cytometry, Alexa488-MEK5 binding to MEKK2 mutant. AID 1530. hit rate 0.35% among 290,000. percent response, % at 10 µM; in the data active means percent response above about 24%, passing the limit was not always enough
MEKK2wt confirm = raises or lowers MEK5 binding to wildtype human MEKK2, retest. binding response (% of control), % at 10 µM. bead flow cytometry, Alexa488-MEK5 binding to MEKK2 WT; actives lie on both sides. shares compounds with MEKK3 PB1 HTS. hit rate 2.4% among 5,900; in the data active means binding response below about 16% or above about 210%; inactive means in between
MEKK2mut confirm = signal of MEK5 binding to mutant human MEKK2, retest; hit rate 2% among 5,900; bead flow cytometry, Alexa488-MEK5 binding to MEKK2 mutant; percent response, % at 10 µM; AID 1893; shares compounds with MEKK3 PB1 HTS; in the data active means percent response mostly above about 71%, no sharp cut-off; inactive means mostly below about 38%;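 further: higher means compound restores mutant binding toward wildtype level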
MEKK3-MEK5 inh = MEKK3-MEK5 PB1 inhibition, single concentration confirmation | hit rate 1.8% among 5,900 | binding response (% of control), % at 10 µM | shares compounds with MEKK3 PB1 HTS | bead flow cytometry, Alexa488-MEK5 binding to MEKK3; stronger effect = lower value | AID 1894;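 active means binding response below 72% of control, or above a set upper limit, though filed actives all read lower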;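 further: 100% = DMSO only wells and 0% = binding blocked by excess unlabeled MEK5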
PREPL inh cf = human PREPL inhibition, confirmation; hit rate 67% among 2,000; recombinant PREPL, fluorescence polarization activity probe; shares compounds with PREPL inhibitor; inhibition, % at 5.96 µM;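 further: 0% = protein with DMSO and 100% = wells lacking protein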
Casp3 counter = counter-screen for UBC13 inhibitors: human caspase-3 inhibition. shares compounds with UBC13 polyUb. Recombinant caspase-3, Caspase-Glo 3/7 luminescence, 60 min. inhibition, % at 20 µM. hit rate 4% among 1,400. AID 488856;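 active means mean inhibition across replicates above about 26%, limit read from the data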;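 further: plate controls were DMSO with caspase-3 for no effect and DMSO wells lacking enzyme for full effect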
Target sequence (P42574 whole entry, looked up): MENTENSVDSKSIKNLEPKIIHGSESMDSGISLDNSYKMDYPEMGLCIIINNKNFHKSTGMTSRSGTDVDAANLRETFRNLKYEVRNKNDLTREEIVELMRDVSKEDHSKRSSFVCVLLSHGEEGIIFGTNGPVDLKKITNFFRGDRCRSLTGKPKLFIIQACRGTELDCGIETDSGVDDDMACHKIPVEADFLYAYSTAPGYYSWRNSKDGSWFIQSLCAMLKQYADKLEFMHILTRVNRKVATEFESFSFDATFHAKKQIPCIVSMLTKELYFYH
UBC13 confirm = confirmation of human UBC13 polyubiquitin inhibitors. shares compounds with UBC13 polyUb. UBC13 polyubiquitination, TR-FRET, biochemical. inhibition, % at 10 µM. hit rate 68% among 1,400. AID 488859; in the data active means inhibition above about 45%
Apaf-1 inh conf = Apaf-1 inhibition, single-dose confirmed; hit rate 25% among 1,800; shares compounds with Apaf-1 inh; reconstituted apoptosome, caspase-3 DEVD-Rh110 fluorescence; inhibition, % at 20 µM;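 active means mean inhibition of at least 40% at 20 µM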;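 further: plate controls were DMSO wells for no effect and DEVD-CHO caspase inhibitor control wells for full effect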
Rh110 quench = counter-screen for Apaf-1 inhibitors: fluorescence interference | shares compounds with Apaf-1 inh | Rh110 fluorescence interference, quenched caspase reaction | activation (fluorescence interference), % at 20 µM | 1,800 tested, under 10 active | AID 504615;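 active means signal rise of 40% or more at 20 µM, treated as a fluorescence artifact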
Apaf1 inh interf = Apaf-1 inhibitor counter-screen fluorescence artifact. shares compounds with Apaf-1 inh. 460 tested, under 10 active. IC50, µM. fluorescence interference counterscreen, Apaf-1 assay format; call rule not given here
* marks the source's active call; other numbers are inactive results; · = no result shown; ! = not confirmed by another sample; [ ] = dose if it differs, or a comment. Unless noted, no stated cut-off is given here; in the data, active means inhibition above about 43%; inactive means the rest.

SMILES	MEKK2wt PB1 HTS	UBC13 polyUb	MEKK3 PB1 HTS	PREPL inhibitor	Apaf-1 inh	MEKK2 mut-MEK5	PREPL inh cf	others
CCCCCCOC(=O)C(C#N)c1nc2ccccc2nc1N1CCN(CC)CC1 (centres undefined)	158*	15	104	17	42*	30	·	MEKK2wt confirm=145;MEKK2mut confirm=21;MEKK3-MEK5 inh=101;Apaf-1 inh conf=28;Rh110 quench=10
CCOc1ncccc1C(=O)Nc1c(C)n(C)n(-c2ccccc2)c1=O	95	-1	96	0	-7	-5	·
c1ccc(CNc2nc(NCc3ccccc3)c3ccccc3n2)cc1	262*	75*	106	29	66*	140*	·	MEKK2wt confirm=256*;MEKK2mut confirm=116*;MEKK3-MEK5 inh=113;Casp3 counter=-1;UBC13 confirm=92*;Apaf-1 inh conf=6;Rh110 quench=0
CN1CCN(CCCN2c3ccccc3Sc3ccc(Cl)cc32)CC1	188*!	97*	107	63*	57*	23	55*	MEKK2wt confirm=157;MEKK2mut confirm=24;MEKK3-MEK5 inh=109;Casp3 counter=1;UBC13 confirm=99*;Apaf-1 inh conf=14;Rh110 quench=6
Cc1cc(C)cc(NC(=S)Nc2cccc3cnccc23)c1	140*	-68	107	·	98*	7	·	MEKK2wt confirm=107;MEKK2mut confirm=3;MEKK3-MEK5 inh=103;Apaf-1 inh conf=17;Rh110 quench=-1
COc1ccccc1NC(=O)C(C)OC(=O)CCCc1c[nH]c2ccccc12 (centres undefined)	·	22	·	11	11	·	·
O=C(CCC1CCCCC1)NCCN1C2=NC[C@@H](Cc3ccccc3)N2C[C@H]1Cc1ccc(O)cc1	149*	15	113	-59	45*	33	·	MEKK2wt confirm=109;MEKK2mut confirm=2;MEKK3-MEK5 inh=100;Apaf-1 inh conf=14;Rh110 quench=16
NC(=NCCCCCCN=C(N)/N=C(\N)Nc1ccc(Cl)cc1)/N=C(\N)Nc1ccc(Cl)cc1	345*	111*	113	-2	79*	96*	·	MEKK2wt confirm=268*;MEKK2mut confirm=121*;MEKK3-MEK5 inh=113;Casp3 counter=-2;UBC13 confirm=118*;Apaf-1 inh conf=30;Rh110 quench=3
CCCn1c(SCC(=O)c2c[nH]c3ccccc23)nnc1-c1ccncc1	75	-2	71*[inhibitor]	44*	15	3	35	MEKK2wt confirm=98;MEKK2mut confirm=-5;MEKK3-MEK5 inh=96
CC(=O)Nc1ccc(S(=O)(=O)NCc2ccc3c(c2)cc(C)n3C)cc1	50*[inhibitor]	19	70*[inhibitor]	20	51*	-14	·	MEKK2wt confirm=90;MEKK2mut confirm=-9;MEKK3-MEK5 inh=97;Apaf-1 inh conf=4;Rh110 quench=2
NC(=O)C1CCN(C2=C(NS(=O)(=O)c3ccccc3)C(=O)c3ccccc3C2=O)CC1	96	-88	95	-1	21	-5	·
Cn1nc(-c2ccccn2)nc2c(=O)n(C)c(=O)nc1-2	97	-64	84	59*	98*	0	52*	Apaf-1 inh conf=100*;Rh110 quench=-1;Apaf1 inh interf=>100
N#Cc1ccccc1OCC(=O)N1CCN(S(=O)(=O)c2ccc(Cl)cc2)CC1	·	2	·	9	2	·	·
CS(=O)(=O)N1CCC(Oc2ccccc2C(=O)N2CCC[C@H]2CO)CC1	100	-4	102	1	-8	3	·
CCC[C@@H](CN1CCC[C@H]1CN1C(N)=NC[C@H]1C(C)C)N1C[C@@H]([C@H](C)CC)N(CCCC2CCCC2)C1=N	·	53*	·	59*	37	·	54*	Casp3 counter=-2;UBC13 confirm=42
COc1cc(C(CCN2CCCC2)c2c(OC)cc(OC)c3c(-c4ccccc4)cc(=O)oc23)cc(OC)c1OC (centres undefined)	140*	46*	112	-24	11	26*	·	MEKK2wt confirm=119;MEKK2mut confirm=11;MEKK3-MEK5 inh=104;Casp3 counter=1;UBC13 confirm=40
O=C(O)Cn1nc(-c2ccccc2)c2ccccc2c1=O	97	6	100	-5	-7	-1	·
CC(C)CC[n+]1ccn(-c2nc3ccccc3nc2[N-]S(=O)(=O)c2ccc(Cl)cc2)c1	92	15	93	-1	-12	-8	·
COc1ccc(C[C@H]2CN3C(=NC[C@@H]3C(C)C)N2CCNC(=O)c2ccc(C)c(Br)c2)cc1	154*	60*	103	27	47*	32	·	MEKK2wt confirm=157;MEKK2mut confirm=66;MEKK3-MEK5 inh=110;Casp3 counter=-4;UBC13 confirm=34;Apaf-1 inh conf=11;Rh110 quench=8
CNC(=S)Nc1cccc(S(=O)(=O)NC2=NCCC2)c1	96	0	96	10	-15	0	·
COc1cc(C(=O)NC(=S)Nc2ccc(Cl)cn2)cc(OC)c1OC	100	-1	101	-8	17	1	·
COc1ccc(-c2nc(-c3ccccc3)nc(N3CCN(C)CC3)c2C#N)cc1	152*	18	105	6	41*	6	·	MEKK2wt confirm=154;MEKK2mut confirm=28;MEKK3-MEK5 inh=107;Apaf-1 inh conf=13;Rh110 quench=4
Cc1[nH]c2ccccc2c1/C=N/Nc1nc2ccccc2[nH]1	140*	-4	105	53*	40	19	·	MEKK2wt confirm=147;MEKK2mut confirm=27;MEKK3-MEK5 inh=102;Apaf-1 inh conf=18;Rh110 quench=9
c1ccc(-c2nc(SCc3nc4ccccc4[nH]3)c3oc4ccccc4c3n2)cc1	·	-22	·	-9	0	·	·
CC[C@@H](C)[C@H](CNC)NC[C@@H](Cc1cccc2ccccc12)NCCc1cccc(C(F)(F)F)c1	318*	60*	114	29	70*	74*	·	MEKK2wt confirm=247*;MEKK2mut confirm=101*;MEKK3-MEK5 inh=113;Casp3 counter=-2;UBC13 confirm=100*;Apaf-1 inh conf=48*;Rh110 quench=13;Apaf1 inh interf=>100
C#CCOCCOCCOCCNc1nc(N2CCN(C(=O)CCCCCCCCCCNC(=O)Cn3cc(CCCCCN)nn3)CC2)nc(N2CCN(C(=O)CCCCCCCCCCNC(=O)Cn3cc(CCCCCN)nn3)CC2)n1	·	118*	·	64*	65*	·	62*	Casp3 counter=-1;UBC13 confirm=121*;Apaf-1 inh conf=51*;Rh110 quench=7;Apaf1 inh interf=>100
CN(C(=O)CSc1nc(-c2ccccc2)c(-c2ccccc2)o1)C1CCS(=O)(=O)C1 (centres undefined)	94	16	91	4	8	-3	·
O=C(NCCc1ccccc1)c1ccc2nc(-c3ccco3)c(-c3ccco3)nc2c1	69	-43	94	74*	46*	-7	74*	Apaf-1 inh conf=29;Rh110 quench=7
Cc1noc(C)c1S(=O)(=O)Nc1ccc2c(c1)C(=O)N([C@H](C)CO)C[C@@H](C)[C@@H](CN(C)Cc1ccc3c(c1)OCO3)O2	·	8	·	24	-10	·	·

Screening data: PubChem, several laboratories
